From ChEMBL document CHEMBL1151761, “Radiohalogenated prostate-specific membrane antigen (PSMA)-based ureas as imaging agents for prostate cancer” (J Med Chem, 2008)

Columns and labels:
Type in all cases: ADME, organism-based
[1] = Ratio of drug level in PC3 PIP tumor to PC3 flu tumor of human PSMA expressing PC3 PIP and PSMA deficient human PC3 flu cells xenografted SCID mouse at 2 uCi, iv after 30 mins; conditions: in vivo, 0.5 h
Outline: (§1)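 Male SCID mice carried subcutaneous PSMA+ PC-3 PIP (left shoulder) and PC-3 flu (right shoulder) xenografts, 1-5 × 10^6 cells in HBSS, and were used at 3-5 mm tumor diameter. Tail-vein injection of 2 µCi radioligand; four mice per time point, killed by cervical dislocation. %ID/g from a standard dilution of the dose, decay-corrected, mean ± SD; PIP tumor:organ ratios.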

[2] = Ratio of drug level in PC3 PIP tumor to PC3 flu tumor of human PSMA expressing PC3 PIP and PSMA deficient human PC3 flu cells xenografted SCID mouse at 2 uCi, iv after 5 hrs; conditions: in vivo; outline: as §1
Spleen = assay: Biodistribution in spleen of PSMA expressing human PC3 PIP and PSMA deficient human PC3 flu cells xenografted SCID mouse at 2 uCi, iv after 30 mins; conditions: in vivo, 0.5 h
Urinary bladder [3] = assay: Biodistribution in bladder of PSMA expressing human PC3 PIP and PSMA deficient human PC3 flu cells xenografted SCID mouse at 2 uCi, iv after 30 mins; conditions: in vivo, 0.5 h
[4] = Biodistribution in PC3 flu tumor of PSMA expressing human PC3 PIP and PSMA deficient human PC3 flu cells xenografted SCID mouse at 2 uCi, iv after 30 mins; conditions: in vivo, 0.5 h; outline: as §1
Blood [5] = assay: Biodistribution in blood of PSMA expressing human PC3 PIP and PSMA deficient human PC3 flu cells xenografted SCID mouse at 2 uCi, iv after 60 mins; conditions: in vivo, 1 h
Lung = assay: Biodistribution in lung of PSMA expressing human PC3 PIP and PSMA deficient human PC3 flu cells xenografted SCID mouse at 2 uCi, iv after 2 hrs; conditions: in vivo
Liver = assay: Biodistribution in liver of PSMA expressing human PC3 PIP and PSMA deficient human PC3 flu cells xenografted SCID mouse at 2 uCi, iv after 2 hrs; conditions: in vivo
Kidney = assay: Biodistribution in kidney of PSMA expressing human PC3 PIP and PSMA deficient human PC3 flu cells xenografted SCID mouse at 2 uCi, iv after 2 hrs; conditions: in vivo
Urinary bladder [6] = assay: Biodistribution in bladder of PSMA expressing human PC3 PIP and PSMA deficient human PC3 flu cells xenografted SCID mouse at 2 uCi, iv after 2 hrs; conditions: in vivo
[7] = Biodistribution in PC3 PIP tumor of PSMA expressing human PC3 PIP and PSMA deficient human PC3 flu cells xenografted SCID mouse at 2 uCi, iv after 2 hrs; conditions: in vivo
Blood [8] = assay: Biodistribution in blood of PSMA expressing human PC3 PIP and PSMA deficient human PC3 flu cells xenografted SCID mouse at 2 uCi, iv after 5 hrs; conditions: in vivo
Muscle tissue = assay: Biodistribution in muscle of PSMA expressing human PC3 PIP and PSMA deficient human PC3 flu cells xenografted SCID mouse at 2 uCi, iv after 5 hrs; conditions: in vivo
[9] = Biodistribution in small intestine of PSMA expressing human PC3 PIP and PSMA deficient human PC3 flu cells xenografted SCID mouse at 2 uCi, iv after 5 hrs; conditions: in vivo; outline: as §1
[10] = Biodistribution in large intestine of PSMA expressing human PC3 PIP and PSMA deficient human PC3 flu cells xenografted SCID mouse at 2 uCi, iv after 5 hrs; conditions: in vivo; outline: as §1
[11] = Ratio of drug level in tumor to spleen of human PSMA expressing PC3 PIP and PSMA deficient human PC3 flu cells xenografted SCID mouse at 2 uCi, iv after 30 mins; conditions: in vivo, 0.5 h
Outline: (§2)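 Male SCID mice carried subcutaneous xenografts: PSMA+ PC-3 PIP behind the left shoulder and PSMA− PC-3 flu behind the right, 1–5 × 10^6 cells in HBSS. Mice were used at 3–5 mm tumor diameter. 2 μCi was given by tail vein, and 4 mice per time point were killed by cervical dislocation. %ID/g came from a standard dilution of the dose, decay-corrected. Ratio is PIP tumor %ID/g to organ %ID/g.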

[12] = Ratio of drug level in tumor to liver of human PSMA expressing PC3 PIP and PSMA deficient human PC3 flu cells xenografted SCID mouse at 2 uCi, iv after 60 mins; conditions: in vivo, 1 h; outline: as §1
[13] = Ratio of drug level in tumor to pancreas of human PSMA expressing PC3 PIP and PSMA deficient human PC3 flu cells xenografted SCID mouse at 2 uCi, iv after 60 mins; conditions: in vivo, 1 h; outline: as §2
[14] = Ratio of drug level in tumor to muscle of human PSMA expressing PC3 PIP and PSMA deficient human PC3 flu cells xenografted SCID mouse at 2 uCi, iv after 60 mins; conditions: in vivo, 1 h; outline: as §1
[15] = Ratio of drug level in tumor to small intestine of human PSMA expressing PC3 PIP and PSMA deficient human PC3 flu cells xenografted SCID mouse at 2 uCi, iv after 60 mins; conditions: in vivo, 1 h; outline: as §2
[16] = Ratio of drug level in tumor to heart of human PSMA expressing PC3 PIP and PSMA deficient human PC3 flu cells xenografted SCID mouse at 2 uCi, iv after 2 hrs; conditions: in vivo; outline: as §1
[17] = Ratio of drug level in tumor to heart of human PSMA expressing PC3 PIP and PSMA deficient human PC3 flu cells xenografted SCID mouse at 2 uCi, iv after 30 mins; conditions: in vivo, 0.5 h; outline: as §1
[18] = Ratio of drug level in tumor to lung of human PSMA expressing PC3 PIP and PSMA deficient human PC3 flu cells xenografted SCID mouse at 2 uCi, iv after 30 mins; conditions: in vivo, 0.5 h; outline: as §1
[19] = Ratio of drug level in tumor to lung of human PSMA expressing PC3 PIP and PSMA deficient human PC3 flu cells xenografted SCID mouse at 2 uCi, iv after 5 hrs; conditions: in vivo; outline: as §1
[20] = Ratio of drug level in tumor to liver of human PSMA expressing PC3 PIP and PSMA deficient human PC3 flu cells xenografted SCID mouse at 2 uCi, iv after 5 hrs; conditions: in vivo; outline: as §1
[21] = Ratio of drug level in tumor to stomach of human PSMA expressing PC3 PIP and PSMA deficient human PC3 flu cells xenografted SCID mouse at 2 uCi, iv after 5 hrs; conditions: in vivo; outline: as §2
[22] = Ratio of drug level in tumor to spleen of human PSMA expressing PC3 PIP and PSMA deficient human PC3 flu cells xenografted SCID mouse at 2 uCi, iv after 5 hrs; conditions: in vivo; outline: as §2
[23] = Ratio of drug level in tumor to muscle of human PSMA expressing PC3 PIP and PSMA deficient human PC3 flu cells xenografted SCID mouse at 2 uCi, iv after 5 hrs; conditions: in vivo; outline: as §1
[24] = Ratio of drug level in tumor to small intestine of human PSMA expressing PC3 PIP and PSMA deficient human PC3 flu cells xenografted SCID mouse at 2 uCi, iv after 5 hrs; conditions: in vivo; outline: as §2
Blood [25] = assay: Biodistribution in blood of PSMA expressing human PC3 PIP and PSMA deficient human PC3 flu cells xenografted SCID mouse at 2 uCi, iv after 30 mins; conditions: in vivo, 0.5 h
Heart = assay: Biodistribution in heart of PSMA expressing human PC3 PIP and PSMA deficient human PC3 flu cells xenografted SCID mouse at 2 uCi, iv after 30 mins; conditions: in vivo, 0.5 h

Q: For `O=C(O)CC[C@H](NC(=O)N[C@@H](CCCCNC(=O)c1ccc([18F])cc1)C(=O)O)C(=O)O`, which Ratio [1] is on record?
A: 11

Q: And the Ratio [2]?
A: 35

Q: What about the Drug uptake (Spleen) of the same molecule?
A: 12.7 % ID/g

Q: What about the Drug uptake (Urinary bladder [3]) of the same molecule?
A: 6.8 % ID/g

Q: And the Drug uptake [4]?
A: 0.8 % ID/g

Q: What about the Drug uptake (Blood [5]) of the same molecule?
A: 0.7 % ID/g

Q: And the Drug uptake (Lung)?
A: 1 % ID/g

Q: What about the Drug uptake (Liver) of the same molecule?
A: 11.7 % ID/g

Q: And the Drug uptake (Kidney)?
A: 29 % ID/g

Q: And the Drug uptake (Urinary bladder [6])?
A: 11 % ID/g

Q: And the Drug uptake [7]?
A: 3.7 % ID/g

Q: And the Drug uptake (Blood [8])?
A: 0.03 % ID/g

Q: What about the Drug uptake (Muscle tissue) of the same molecule?
A: 0.1 % ID/g

Q: And the Drug uptake [9]?
A: 0.1 % ID/g

Q: And the Drug uptake [10]?
A: 0.6 % ID/g

Q: What about the Ratio [11] of the same molecule?
A: 0.7

Q: And the Ratio [12]?
A: 1

Q: What about the Ratio [13] of the same molecule?
A: 21

Q: What about the Ratio [14] of the same molecule?
A: 13

Q: What about the Ratio [15] of the same molecule?
A: 11

Q: What about the Ratio [16] of the same molecule?
A: 25

Q: And the Ratio [17]?
A: 11

Q: What about the Ratio [18] of the same molecule?
A: 5

Q: What about the Ratio [19] of the same molecule?
A: 35

Q: And the Ratio [20]?
A: 3.5

Q: And the Ratio [21]?
A: 88

Q: What about the Ratio [22] of the same molecule?
A: 3.5

Q: What about the Ratio [23] of the same molecule?
A: 35

Q: And the Ratio [24]?
A: 35

Q: What about the Drug uptake (Blood [25]) of the same molecule?
A: 2.5 % ID/g

Q: What about the Drug uptake (Heart) of the same molecule?
A: 0.8 % ID/g
